In ChEMBL document CHEMBL2093137, “WHO-TDR NTD Screening”:
Values after ≈ are worked out from the molar mass of the structure shown.

Tests used:
[1] = WHO-TDR: Cytotoxicity; assay type: toxicity, cell-based; conditions: human, MRC5 cells
Plasmodium falciparum K1 = experiment: WHO-TDR: Malaria; assay type: functional, organism-based, Homo sapiens; conditions: Erythrocyte
Summary of the method: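 Life Chemicals supplied the diverse library of 10,000 compounds, which had been filtered for drug-likeness and reactive groups. Each was screened against the K1 strain of Plasmodium falciparum at its intra-erythrocytic stage in human red blood cells, using previously published standard procedures and a reference drug as positive control. The table reports IC50 for antiplasmodial potency.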

Trypanosoma cruzi = experiment: WHO-TDR: Chagas disease; assay type: functional, organism-based, Homo sapiens; conditions: MRC5
Summary of the method: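 Intracellular amastigotes of the Trypanosoma cruzi Tulahuen CL2 beta-galactosidase strain, grown in MRC-5SV2 human lung fibroblast host cells, were tested in a whole-organism screen. The compounds came from a 10,000-member diverse Life Chemicals library that had been filtered for drug-likeness and reactive groups. Previously published standard procedures were followed, with a reference drug as positive control, and potency is reported as IC50.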

[2] = system: Trypanosoma brucei brucei; experiment: WHO-TDR: Human African Trypanosomiasis (HAT); assay type: functional, organism-based; conditions: Squib-427
Summary of the method: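 Following previously published standard procedures, with reference drugs as positive controls, a whole-organism assay was run against bloodstream-form Trypanosoma brucei, Squib 427 strain. The compounds, 10,000 in all, came from a diverse Life Chemicals library filtered for drug-likeness and reactive groups. Reported values are IC50 for antiparasitic potency.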

Leishmania infantum = experiment: WHO-TDR: Leishmaniasis; assay type: functional, organism-based, Mus musculus; conditions: Macrophage
Summary of the method: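 IC50 values describe antiparasitic potency in this whole-organism screen. Leishmania infantum MHOM/MA(BE)/67 amastigotes were tested inside murine peritoneal macrophages against a 10,000-compound diverse Life Chemicals library. A reference drug served as positive control.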

Schistosoma mansoni = experiment: WHO-TDR: Schistosomiasis; assay type: functional; parameters: concentration or dose not given beside the values
Summary of the method: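 Larval and/or adult Schistosoma mansoni (Puerto Rican strain) were tested whole against 10,000 diverse compounds from Life Chemicals. The procedure was a previously published standard one, using a reference drug as positive control. Results are expressed as percent inhibition and IC50.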

Onchocerca lienalis = experiment: (§1) WHO-TDR: Onchocerciasis; assay type: functional; parameters: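 at 12.5 µM on microfilariae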
Summary of the method: (§2)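 Onchocerca ochengi or Onchocerca lienalis, animal pathogens used as surrogates for the human parasite, were screened as whole microfilariae against a 10,000-compound diverse library from Life Chemicals. The reported measures of activity are percent inhibition and IC50.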

Brugia malayi [3] = experiment: (§3) WHO-TDR: Lymphatic Filariasis; assay type: functional; parameters: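 tested at 10 µM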
Summary of the method: (§4)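 Percent inhibition and IC50 describe activity against Brugia malayi microfilariae in a whole-organism screen. The screen used previously published standard procedures with reference drugs as positive controls. Compounds came from a diverse Life Chemicals library of 10,000, filtered for drug-likeness and reactive groups.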

Brugia malayi [4] = experiment: as §3; assay type: functional, organism-based; summary of the method: as §4
Brugia malayi [5] = experiment: as §3; assay type: functional; parameters: concentration or dose not given beside the values; summary of the method: as §4; remark: listed apart in the source
Onchocerca ochengi = experiment: as §1; assay type: functional; parameters: concentration or dose not given beside the values; summary of the method: as §2;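 further: at 12.5 µM on microfilariae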

| Compound | IC50 [1] | IC50 (Plasmodium falciparum K1) | IC50 (Trypanosoma cruzi) | IC50 [2] | IC50 (Leishmania infantum) | % Inhibition (Schistosoma mansoni) | % Inhibition (Onchocerca lienalis) | % Inhibition (Brugia malayi [3]) | IC50 (Brugia malayi [4]) | % Inhibition (Brugia malayi [5]) | % Inhibition (Onchocerca ochengi) |
| --- | --- | --- | --- | --- | --- | --- | --- | --- | --- | --- | --- |
| CCOC(=O)c1ccc(NC(=O)CSc2c(C)[nH]c3ccccc23)cc1 | > 11.1 µg/mL | > 11.1 µg/mL | 3.49 µg/mL (≈ 9.49 µM) | 3.67 µg/mL (≈ 9.95 µM) | > 11.1 µg/mL | 0% | 46.7% | 100% | 6.05 µM | 0% |  |
| O=C(Nc1nccs1)c1ccc2c(c1)CCCC2 | > 7.75 µg/mL | > 7.75 µg/mL | > 7.75 µg/mL | > 7.75 µg/mL | > 7.75 µg/mL | 0% | 0% | 100% | 5.19 µM | 25% |  |
| O=C(CSc1nnc(NC(=O)C2CCCCC2)s1)Nc1ccccc1C(F)(F)F | > 13.3 µg/mL | > 13.3 µg/mL | > 13.3 µg/mL | > 13.3 µg/mL | > 13.3 µg/mL | 0% | 0% | 100% | 3.58 µM | 0% |  |
| CCOC(=O)c1c(NC(=O)CSc2nc3c([nH]c4ccccc43)c(=O)n2-c2ccccc2)sc2c1CCC2 | > 16.3 µg/mL | > 16.3 µg/mL | > 16.3 µg/mL | > 17.4 µg/mL | 5.29 µg/mL (≈ 9.71 µM) | 0% | 0% | 100% | 4.37 µM | 25% |  |
| COc1ccccc1C(=O)NCCSc1c(-c2ccccc2)[nH]c2ccccc12 | > 12.1 µg/mL | 5.19 µg/mL (≈ 12.9 µM) | 2.91 µg/mL (≈ 7.24 µM) | 4.03 µg/mL (≈ 10 µM) | > 12.1 µg/mL | 0% | 0% | 100% | 4.61 µM | 25% |  |
| O=C(Nc1nc(-c2ccccn2)cs1)c1ccc2ncsc2c1 | 3.63 µg/mL (≈ 10.7 µM) | 1.52 µg/mL (≈ 4.49 µM) | 0.345 µg/mL (≈ 1.02 µM) | 2.36 µg/mL (≈ 6.99 µM) | 3.21 µg/mL (≈ 9.49 µM) | 0% | 66.7% | 100% | 2.02 µM | 40% |  |
| O=C(CSc1nnc(NC(=O)C23CC4CC(CC(C4)C2)C3)s1)Nc1nccs1 | > 13.1 µg/mL | > 13.1 µg/mL | > 13.1 µg/mL | > 13.1 µg/mL | 4.23 µg/mL (≈ 9.71 µM) | 0% | 33.34% | 100% | 6.3 µM | 33.33% |  |
| Cc1[nH]c2ccccc2c1SCCNC(=O)c1c(-c2ccccc2Cl)noc1C | > 12.8 µg/mL | > 12.8 µg/mL | > 12.8 µg/mL | > 13.6 µg/mL | > 12.8 µg/mL | 0% | 20% | 100% | 4.49 µM | 25% |  |
| Cc1nn(-c2ccccc2)c2[nH]cc(C(=O)Nc3ccc(F)c(Cl)c3)c(=O)c12 | 1 µg/mL (≈ 2.53 µM) | > 11.9 µg/mL | 1.96 µg/mL (≈ 4.93 µM) | 4.14 µg/mL (≈ 10.4 µM) | 2.34 µg/mL (≈ 5.9 µM) | 62.5% | -1% | 100% | 5.95 µM | 33.33% |  |
| COC(=O)c1ccc(COc2cccc3c2CCN(Cc2ccc(Cl)cc2)C3=O)o1 | > 12.8 µg/mL | 4.84 µg/mL (≈ 11.4 µM) | 3.19 µg/mL (≈ 7.49 µM) | 0.772 µg/mL (≈ 1.81 µM) | > 12.8 µg/mL | 0% | 20% | 100% | 4.61 µM | 12.5% |  |
| CCN1CCc2c(sc(NC(=O)c3ccc(S(=O)(=O)N4CC5(C)CC4CC(C)(C)C5)cc3)c2C(N)=O)C1 (stereo not given) | 3.41 µg/mL (≈ 6.26 µM) | 5.59 µg/mL (≈ 10.3 µM) | 3.2 µg/mL (≈ 5.88 µM) | 3.82 µg/mL (≈ 7.01 µM) | 5.29 µg/mL (≈ 9.71 µM) | 0% | 6.7% | 100% | 3.54 µM | 0% |  |
| O=C(Nc1nc(-c2ccccn2)cs1)c1ccc2c(c1)CCCC2 | > 10.1 µg/mL | 9.24 µg/mL (≈ 27.5 µM) | > 10.1 µg/mL | > 10.1 µg/mL | > 10.1 µg/mL | 12.5% | 60% | 100% | 1.91 µM | 50% |  |
| COc1cccc(C(=O)Nc2nnc(SCc3ccc(Br)cc3)s2)c1 | > 13.1 µg/mL | > 13.1 µg/mL | > 13.1 µg/mL | > 13.1 µg/mL | > 13.1 µg/mL | 0% | 0% | 100% | 1.77 µM | 33.33% |  |
| O=C(O)CCC(=O)Nc1ccc(Br)cc1 | > 8.16 µg/mL | > 8.16 µg/mL | > 8.16 µg/mL | > 8.16 µg/mL | > 8.16 µg/mL | 0% | 0% | 100% | 6.6 µM | 0% |  |
| CN(Cc1ccco1)S(=O)(=O)c1ccc(C(=O)Nc2nc3c(s2)CSc2ccccc2-3)cc1 | > 14.9 µg/mL | > 14.9 µg/mL | 3.86 µg/mL (≈ 7.76 µM) | 2.24 µg/mL (≈ 4.49 µM) | > 14.9 µg/mL | 91.7% | 0% | 100% | 3.97 µM | 40% |  |
| COC(=O)c1ccc(CSc2ccc(NC(=O)C(C)C)nn2)o1 | > 10.1 µg/mL | > 10.1 µg/mL | > 10.1 µg/mL | > 10.1 µg/mL | > 10.1 µg/mL | 0% |  | 100% | 6.15 µM | 0% | 0% |
| COc1ccc(Cl)cc1NC(=O)CSc1nccn1-c1cccc(C)c1C | > 12.1 µg/mL | > 12.1 µg/mL | 2.76 µg/mL (≈ 6.86 µM) | > 12.9 µg/mL | > 12.1 µg/mL | 0% | 46.67% | 100% | 3.94 µM | 25% |  |
| O=C(CCCSc1ccc(F)cc1)N1CCN(c2nc3ccc(Cl)cc3s2)CC1 | > 13.5 µg/mL | > 13.5 µg/mL | > 13.5 µg/mL | > 13.5 µg/mL | 4.37 µg/mL (≈ 9.71 µM) | 0% | 12.34% | 100% | 3.54 µM | 40% |  |
